ChEMBL document CHEMBL1122931, “Uridine 5'-diphosphate glucose analogues. Inhibitors of protein glycosylation that show antiviral activity” (J Med Chem, 1985)

Assays:
[1] = (§1) Concentration that induces 50% cell toxicity was determined using monolayers of uninfected HeLa cells; format: cell-based; settings: human, monolayers of uninfected HeLa cells; read-out: Tox50
Outline: (§2)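 Uninfected HeLa monolayers, grown in DMEM with 10% newborn calf serum, were exposed to several concentrations of compound. They were incubated for 48 h at 37 °C, as in the parallel HSV-1 cytopathic-effect assay. Toxicity was judged by phase-contrast microscopy.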

Human alphaherpesvirus 1 = test: Concentration that protects by 50% the cytopathic effect induced by herpes simplex virus - 1.; format: functional
Outline: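 HeLa monolayers (DMEM + 10% newborn calf serum) infected with HSV-1 strain KOS (Vero-grown and titrated) at moi 0.5 pfu/cell in presence of several compound concentrations; 48 h at 37 °C, then cytopathic effect scored by phase-contrast microscopy. Toxicity judged microscopically in uninfected cells.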

HeLa = test: as §1; format: cell-based; settings: human, hela; read-out: Tox50; outline: as §2

SMILES: NC(=O)O[C@H]1O[C@H](COCc2ccccc2)[C@@H](OCc2ccccc2)[C@H](OCc2ccccc2)[C@H]1OCc1ccccc1
- CC50 [1]: > 350 µM
- CPE50 (Human alphaherpesvirus 1): >350 µM

SMILES: CC1(C)O[C@@H]2[C@H](O1)[C@@H](COS(=O)(=O)NC(=O)O[C@H]1O[C@H](COCc3ccccc3)[C@@H](OCc3ccccc3)[C@H](OCc3ccccc3)[C@H]1OCc1ccccc1)O[C@H]2n1ccc(=O)[nH]c1=O
- CC50 [1]: 230 µM
- CPE50 (Human alphaherpesvirus 1): 85 µM

SMILES: O=C(NS(=O)(=O)OC[C@H]1OC(n2ccc(=O)[nH]c2=O)[C@H](O)[C@@H]1O)O[C@H]1O[C@H](COCc2ccccc2)[C@@H](OCc2ccccc2)[C@H](OCc2ccccc2)[C@H]1OCc1ccccc1 (some centres undefined)
- CC50 [1]: 360 µM
- CPE50 (Human alphaherpesvirus 1): 90 µM

SMILES: CC(=O)N[C@H]1[C@@H](OC(=O)NS(=O)(=O)OC[C@H]2OC(n3ccc(=O)[nH]c3=O)[C@H](O)[C@@H]2O)O[C@H](COC(C)=O)[C@@H](OC(C)=O)[C@@H]1OC(C)=O (some centres undefined)
- CC50 [1]: > 575 µM
- CPE50 (Human alphaherpesvirus 1): >575 µM

SMILES: CC1(C)O[C@@H]2[C@H](O1)[C@@H](COS(N)(=O)=O)O[C@H]2n1ccc(=O)[nH]c1=O
- CC50 [1]: 740 µM
- CPE50 (Human alphaherpesvirus 1): 740 µM

SMILES: CC1(C)O[C@@H]2[C@H](O1)[C@@H](COC(N)=O)O[C@H]2n1ccc(=O)[nH]c1=O
- CC50 [1]: > 660 µM
- CPE50 (Human alphaherpesvirus 1): >660 µM

SMILES: Nc1nc2c(ncn2COCCO)c(=O)[nH]1 [ACYCLOVIR]
- CC50 [1]: 10000 µM
- CPE50 (Human alphaherpesvirus 1): 60 µM

SMILES: NC12CC3CC(CC(C3)C1)C2 [AMANTADINE]
- CC50 [1]: 500 µM
- CPE50 (Human alphaherpesvirus 1): 200 µM

SMILES: O=c1[nH]c(=O)n([C@H]2C[C@H](O)[C@@H](CO)O2)cc1/C=C/Br [BRIVUDINE]
- CC50 [1]: 400 µM
- CPE50 (Human alphaherpesvirus 1): 1 µM

SMILES: CC(=O)N[C@H]1[C@@H](O[C@@H]2O[C@H](CC(O)[C@H]3O[C@@H](n4ccc(=O)[nH]c4=O)[C@H](O)[C@@H]3O)[C@H](O)[C@H](O)[C@H]2NC(=O)/C=C/CC(C)C)O[C@H](CO)[C@@H](N)[C@@H]1O (some centres undefined) [TUNICAMYCIN]
- CC50 (HeLa): 1 µM
